Experimental data from ChEMBL document CHEMBL1129795, “2-Azetidinone cholesterol absorption inhibitors: structure-activity relationships on the heterocyclic nucleus” (1996).

How the values were obtained:
[1] = target: T1, Sterol O-acyltransferase 1 (Rattus norvegicus) (UniProt O70536); experiment: In vitro for inhibitory activity against Acyl coenzyme A:cholesterol acyltransferase 1 from rat liver microsomes at 50 uM
T1 sequence (whole entry): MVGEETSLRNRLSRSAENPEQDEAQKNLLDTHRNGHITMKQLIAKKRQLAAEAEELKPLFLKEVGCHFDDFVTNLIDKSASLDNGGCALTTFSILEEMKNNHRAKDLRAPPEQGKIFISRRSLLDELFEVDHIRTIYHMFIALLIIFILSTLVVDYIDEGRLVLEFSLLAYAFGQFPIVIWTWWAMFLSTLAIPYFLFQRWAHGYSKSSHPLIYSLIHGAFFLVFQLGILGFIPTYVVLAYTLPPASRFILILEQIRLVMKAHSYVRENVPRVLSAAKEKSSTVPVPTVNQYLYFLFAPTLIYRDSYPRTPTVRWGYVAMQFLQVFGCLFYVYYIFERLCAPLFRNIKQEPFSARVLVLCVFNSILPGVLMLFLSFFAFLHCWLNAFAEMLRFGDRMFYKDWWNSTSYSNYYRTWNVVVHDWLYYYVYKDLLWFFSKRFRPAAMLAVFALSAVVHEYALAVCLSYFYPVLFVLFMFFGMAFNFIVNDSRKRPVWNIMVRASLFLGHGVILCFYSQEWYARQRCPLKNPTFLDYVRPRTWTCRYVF
How it was run: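 Rat liver microsomes were used to measure ACAT activity as the formation of cholesteryl [3H]oleate from cholesterol and [3H]oleoyl CoA. Results are given as percent inhibition at a single concentration.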

[2] = system: Cricetinae gen. sp.; experiment: In vivo for cholesterol absorption inhibitory activity using 7-day cholesterol-fed hamster model (expressed as percent change in cholesteryl esters at 50 mg/kg/day); type: functional, Cricetulus griseus
How it was run: (§1)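 Hamsters were fed a high-cholesterol diet for 7 days and gavaged once daily with compound in 0.2 mL corn oil. On the last day, animals were sacrificed and hepatic and serum lipids were determined. Results are given as percent change in hepatic cholesteryl ester or serum cholesterol concentration versus diet-fed controls gavaged with corn oil without drug.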

[3] = system: Cricetinae gen. sp.; experiment: In vivo cholesterol absorption inhibitory activity using 7-day cholesterol-fed hamster model (expressed as percent change in serum cholesterol at 50 mg/kg/day); type: functional, Cricetulus griseus; how it was run: as §1
[4] = system: Cricetinae gen. sp.; experiment: Compound was tested in vivo for Cholesterol absorption inhibitory activity by using 7-day cholesterol-fed hamster model.(change in serum cholesterol( tested at 50 mg/kg/day).; type: functional; how it was run: as §1
[5] = system: Cricetinae gen. sp.; experiment: Compound was tested in vivo for Cholesterol absorption inhibitory activity by using 7-day cholesterol-fed hamster model.(change in % change in cholesteryl esters(tested at 50 mg/kg/day).; type: functional, Cricetulus griseus; how it was run: as §1

inhibition [1] [%]	SMILES	Change [2] [%]	Change [3] [%]	Change [4] [%]	Change [5] [%]
59	COc1ccc(N2C(=O)[C@H](CCCc3ccccc3)[C@H]2c2ccc(OC(C)C)cc2)cc1	-94	-38	–	–
39	COc1ccc(N2C(=O)[C@@H](CCCc3ccccc3)[C@H]2c2cccc(OC)c2)cc1	-54	-19	–	–
22	COc1ccc(N2C(=O)[C@H](CCCc3ccccc3)[C@H]2c2ccccc2)cc1	-15	-6	–	–
21	COc1ccc(N2C(=O)[C@H](CCCc3ccccc3)[C@H]2c2ccc([N+](=O)[O-])cc2)cc1	0	-11	–	–
53	COc1ccc(N2C(=O)[C@H](CCCc3ccccc3)[C@H]2c2ccc(OC)c(OC)c2)cc1	-33	-11	–	–
20	COc1ccc(N2C(=O)[C@@H](CCCc3ccccc3)[C@H]2c2ccc(O)cc2)cc1	-75	-31	–	–
68	CCOc1ccc([C@@H]2[C@@H](CCCc3ccccc3)C(=O)N2c2ccc(OC)cc2)cc1	-98	-52	–	–
–	COc1ccc(N2C(=O)[C@H](CCCc3ccccc3)[C@H]2c2ccc(O)c(O)c2)cc1	–	–	0	–
–	CCCCCCCCCC[C@@H]1C(=O)N(c2ccc(OC)cc2)[C@@H]1c1ccc(OC)cc1	–	–	0	-15
–	CCC(=O)Oc1ccc(N2C(=O)[C@H](CCCc3ccccc3)[C@H]2c2ccc(OC)cc2)cc1	–	–	-22	-54
63	COc1ccc(N2C(=O)[C@H](CCCc3ccccc3)[C@H]2c2ccc(N)cc2)cc1	0	0	–	–
79	CCOc1ccc([C@@H]2[C@H](CCCc3ccccc3)C(=O)N2c2ccc(OC)cc2)cc1	-93	-48	–	–
-6	COc1ccc(N2C(=O)[C@H](CCCc3ccccc3)[C@H]2c2ccc(CO)cc2)cc1	-46	-21	–	–
18	COc1ccc(N2C(=O)[C@H](CCCc3ccccc3)[C@H]2c2ccc(C)cc2)cc1	-21	-20	–	–
–	COc1ccc([C@@H]2[C@H](CCCCCc3ccccc3)C(=O)N2c2ccc(OC)cc2)cc1	-70	-24	–	–
–	COc1ccc(N2C(=O)[C@H](CCCc3ccccc3)[C@H]2c2ccc(NS(C)(=O)=O)cc2)cc1	-46	-8	–	–
8	COc1ccc(N2C(=O)[C@H](CCCc3ccccc3)[C@H]2c2ccc(O)cc2)cc1	-48	-16	–	–
–	COc1ccc(N2C(=O)[C@@H](CCCc3ccccc3)[C@H]2c2ccc3c(c2)OCO3)cc1	0	0	–	–

inhibition [1] [%]	SMILES	Change [2] [%]	Change [3] [%]	Change [4] [%]	Change [5] [%]
–	COc1ccc([C@@H]2[C@H](CCCC3CCCCC3)C(=O)N2c2ccc(OC)cc2)cc1	-28	12	–	–
–	COc1ccc([C@@H]2[C@@H](CCCc3ccccc3)C(=O)N2C2CCCCC2)cc1	0	0	–	–
–	COc1ccc(N2C(=O)[C@H](CCCc3ccccc3)[C@H]2c2ccc(OC(F)(F)F)cc2)cc1	-29	0	–	–
–	C=CCN1C(=O)[C@H](CCCc2ccccc2)[C@H]1c1ccc(OC)cc1	0	0	–	–
–	COc1ccc(N[C@H](c2ccc(OC)cc2)[C@@H](CCCc2ccccc2)C(=O)O)cc1	0	-8	–	–
–	CCN1C(=O)[C@H](CCCc2ccccc2)[C@H]1c1ccc(OC)cc1	-21	-13	–	–
21	COc1ccc(N2C(=O)[C@H](CCCc3ccccc3)[C@H]2c2cccc(OC)c2)cc1	-24	-17	–	–
–	COc1ccc([C@@H]2[C@@H](CCCc3ccccc3)C(=O)N2c2ccccc2OC)cc1	-87	-49	–	–
–	COc1ccc(N2C(=O)[C@@H](CCCc3ccccc3)[C@H]2c2ccc(S)cc2)cc1	0	-19	–	–
–	COc1ccc([C@@H]2[C@@H](CCCc3ccccc3)C(=O)N2C2CC2)cc1	-61	-20	–	–
–	CCN(CC)c1ccc(N2C(=O)[C@H](CCCc3ccccc3)[C@H]2c2ccc(OC)cc2)cc1	-95	-51	–	–
–	CCCCCCCCCC[C@H]1C(=O)N(c2ccc(OC)cc2)[C@@H]1c1ccc(OC)cc1	–	–	0	-18
–	COc1ccc(N2C(=O)[C@@H](CCCc3ccccc3)[C@H]2c2ccccc2)cc1	0	0	–	–
–	COc1ccc([C@@H]2[C@@H](CCCc3ccccc3)C(=S)N2c2ccc(OC)cc2)cc1	-23	0	–	–
–	CC[C@H]1C(=O)N(c2ccc(OC)cc2)[C@@H]1c1ccc(OC)cc1	0	0	–	–
–	COc1ccc([C@@H]2[C@@H](CCCc3ccccc3)C(=O)N2c2c(OC)cc(OC)cc2OC)cc1	0	0	–	–
–	COc1ccc([C@@H]2[C@H](CCc3ccccc3)C(=O)N2c2ccc(OC)cc2)cc1	-19	0	–	–
